From ChEMBL document CHEMBL5532695, “4-Trifluoromethyl bithiazoles as broad-spectrum antimicrobial agents for virus-related bacterial infections or co-infections” (RSC Med Chem, 2024)
pEC50, pIC50: −log10 of the molar value. ≈ marks a conversion by molar mass, not a printed value. Calls of active or inactive are those of the source. No cut-off for these calls is given here.

What was measured:
[1] = test system: Pseudomonas aeruginosa; assay: Synergistic antibacterial activity against colistin resistant MDR Pseudomonas aeruginosa SI-270 incubated for 18 to 24 hrs in presence of colistin by broth microdilution method; type: functional; settings: time 18-24 hrs
Method in brief: (§1)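 Minimum antibacterial concentration (MAC) by broth microdilution in Mueller–Hinton medium with a fixed subinhibitory colistin concentration of 2 μg mL−1 against colistin-resistant Gram-negative clinical isolates; inoculum 5 × 10^4 CFU per well, 35 ± 2 °C; triplicate.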

[2] = test system: rhinovirus A16; assay: Antiviral activity against 7 times N-(4'-(Trifluoromethyl)-2-((3-(trifluoromethyl)phenyl)amino)-[4,5'-bithiazol]-2'-yl)benzamide passaged resistance model of Human rhinovirus 16 infected in human HeLa cells assessed as inhibition of viral replication; type: functional, organism-based; settings: Rhinovirus A
Method in brief: (§2)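 HeLa cells infected with RVA16 and serially passaged under compound, supernatants harvested at extensive CPE (3–6 dpi), clarified and titrated on HeLa; each passage used prior virus at MOI 0.01, drug concentration doubled when possible; after 7 passages RNA sequenced. Antiviral read-out: HeLa at 33 °C, 48 h, VP3 immunostaining with HRP secondary; EC50 from variable-slope sigmoidal fit.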

[3] = test system: Escherichia coli; assay: Synergistic antibacterial activity against Escherichia coli CCUGT incubated for 18 to 24 hrs in presence of colistin by broth microdilution method; type: functional; settings: time 18-24 hrs
[4] = test system: Acinetobacter baumannii; assay: Synergistic antibacterial activity against colistin/carbapenem resistant MDR Acinetobacter baumannii N50 incubated for 18 to 24 hrs in presence of colistin by broth microdilution method; type: functional; settings: time 18-24 hrs; method in brief: as §1
[5] = test system: Streptococcus pyogenes; assay: Antibacterial activity against Streptococcus pyogenes ATCC 12344 assessed as reduction in microbial growth measured after 18 hrs by CLSI based broth microdilution method; type: functional
Method in brief: (§3)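 MIC by CLSI broth microdilution in Mueller–Hinton medium, triplicate. Inoculum 5 × 10^4 CFU per well. Compounds taken up in DMSO (50 mg mL−1 stock) and diluted in medium. Read after 18 h at 35 ± 2 °C.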

[6] = molecular target: Phosphatidylinositol 4-kinase beta (Homo sapiens, UniProt Q9UBF8); assay: Inhibition of recombinant full length his tagged PI4KB (unknown origin) incubated for 10 mins in presence of ATP by ADP-glo kinase assay
[7] = test system: enterovirus D68; assay: microbe, parasite or virus in culture; settings: Enterovirus D, HeLa, 48 h
[8] = Cytotoxicity against african green monkey Vero E6 cells assessed as reduction in cell viability by MTT assay; type: toxicity, cell-based; settings: chlorocebus sabaeus, Vero E6 cells (Vero C1008)
Method in brief: (§4)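 MTT viability on HeLa or VeroE6 cells, run in parallel with the antiviral assays. CC50 from variable-slope sigmoidal dose–response regression.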

[9] = test system: Zika virus; assay: microbe, parasite or virus in culture; settings: Vero C1008, 72 h
[10] = test system: Enterococcus faecalis; assay: Antibacterial activity against Enterococcus faecalis ATCC 29212 assessed as reduction in microbial growth measured after 18 hrs by CLSI based broth microdilution method; type: functional; method in brief: as §3
[11] = test system: Bacillus subtilis; assay: Antibacterial activity against Bacillus subtilis ATCC 6633 assessed as reduction in microbial growth measured after 18 hrs by CLSI based broth microdilution method; type: functional; method in brief: as §3
[12] = Cytotoxicity against human HeLa cells assessed as reduction in cell viability by MTT assay; type: toxicity, cell-based; method in brief: as §4
[13] = test system: rhinovirus A16; assay: Antiviral activity against 7 times rupintrivir passaged resistance model of Human rhinovirus 16 infected in human HeLa cells assessed as inhibition of viral replication; type: functional, organism-based; settings: Rhinovirus A; method in brief: as §2
[14] = test system: rhinovirus A16; assay: microbe, parasite or virus in culture; settings: Rhinovirus A, HeLa, 48 h
[15] = test system: Pseudomonas aeruginosa; assay: Synergistic antibacterial activity against Pseudomonas aeruginosa ATCC 27853 incubated for 18 to 24 hrs in presence of colistin by broth microdilution method; type: functional; settings: time 18-24 hrs
[16] = test system: Staphylococcus aureus; assay: Antibacterial activity against Staphylococcus aureus ATCC 25923 assessed as reduction in microbial growth measured after 18 hrs by CLSI based broth microdilution method; type: functional; method in brief: as §3
[17] = test system: Acinetobacter baumannii; assay: Synergistic antibacterial activity against Acinetobacter baumannii ATCC 17978 incubated for 18 to 24 hrs in presence of colistin by broth microdilution method; type: functional; settings: time 18-24 hrs
[18] = test system: rhinovirus A16; assay: Antiviral activity against hRVA16 infected in human HeLa cells assessed as effect on RNA intracellular level at 5 uM pretreated for 1 hrs before infection and measured after 1 to 6 hrs post infection by time of addition assay; type: functional, organism-based; settings: time 2-7 hrs
Method in brief: (§5)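 Time of addition: HeLa cells infected with RVA16 at MOI 0.1. Compound at 5 μM added 1 h before, during, or 1, 2, 4 or 6 h after infection. At 24 h, cells lysed and intracellular viral RNA measured by RV-specific qPCR; supernatant titrated on HeLa cells.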

[19] = test system: Klebsiella pneumoniae; assay: Synergistic antibacterial activity against Klebsiella pneumoniae ATCC 13833 incubated for 18 to 24 hrs in presence of colistin by broth microdilution method; type: functional; settings: time 18-24 hrs
[20] = test system: Escherichia coli; assay: Synergistic antibacterial activity against colistin resistant mcr-positive Escherichia coli SI-63 incubated for 18 to 24 hrs in presence of colistin by broth microdilution method; type: functional; settings: time 18-24 hrs; method in brief: as §1
[21] = test system: rhinovirus A16; assay: Antiviral activity against hRVA16 infected in human HeLa cells assessed as effect on release of infectious virus at 5 uM measured after 24 hrs post infection by time of addition assay; type: functional, organism-based; method in brief: as §5
[22] = test system: Staphylococcus aureus; assay: Antibacterial activity against Staphylococcus aureus; type: functional
[23] = test system: Enterococcus faecium; assay: Antibacterial activity against Vancomycin resistant Enterococcus faecium SI-3856B assessed as reduction in microbial growth measured after 18 hrs by CLSI based broth microdilution method; type: functional
Method in brief: (§6)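 Gram-positive clinical isolates; compounds dissolved in DMSO (50 mg mL−1 stock) and diluted in medium; MIC by CLSI broth microdilution in Mueller–Hinton medium, inoculum 5 × 10^4 CFU per well, read after 18 h at 35 ± 2 °C; triplicate.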

[24] = test system: Enterococcus faecium; assay: Bactericidal activity against Vancomycin resistant Enterococcus faecium SI-1831 assessed as reduction in microbial growth measured after 18 hrs by CLSI based broth microdilution method; type: functional
[25] = test system: Enterococcus faecalis; assay: Bactericidal activity against Enterococcus faecalis ATCC 29212 assessed as reduction in microbial growth measured after 18 hrs by CLSI based broth microdilution method; type: functional
Method in brief: (§7)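 MBC by CLSI broth microdilution in Mueller–Hinton medium, triplicate. Inoculum 5 × 10^4 CFU per well. Read after 18 h at 35 ± 2 °C.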

[26] = test system: Bacillus subtilis; assay: Bactericidal activity against Bacillus subtilis ATCC 6633 assessed as reduction in microbial growth measured after 18 hrs by CLSI based broth microdilution method; type: functional; method in brief: as §7
[27] = test system: Streptococcus pyogenes; assay: Bactericidal activity against Streptococcus pyogenes ATCC 12344 assessed as reduction in microbial growth measured after 18 hrs by CLSI based broth microdilution method; type: functional; method in brief: as §7
[28] = test system: Staphylococcus warneri; assay: Antibacterial activity against oxacillin-resistant Staphylococcus warneri SI-5/2011 assessed as reduction in microbial growth measured after 18 hrs by CLSI based broth microdilution method; type: functional; method in brief: as §6
[29] = test system: Staphylococcus aureus; assay: Antibacterial activity against methicillin-resistant Staphylococcus aureus ATCC 43300 assessed as reduction in microbial growth measured after 18 hrs by CLSI based broth microdilution method; type: functional; method in brief: as §6
[30] = test system: Staphylococcus haemolyticus; assay: Bactericidal activity against oxacillin-resistant Staphylococcus haemolyticus SI-6/2011 assessed as reduction in microbial growth measured after 18 hrs by CLSI based broth microdilution method; type: functional
[31] = test system: Staphylococcus epidermidis; assay: Bactericidal activity against linezolid-resistant Staphylococcus epidermidis SI-1266 assessed as reduction in microbial growth measured after 18 hrs by CLSI based broth microdilution method; type: functional
[32] = test system: Staphylococcus aureus; assay: Bactericidal activity against Staphylococcus aureus ATCC 25923 assessed as reduction in microbial growth measured after 18 hrs by CLSI based broth microdilution method; type: functional; method in brief: as §7
[33] = test system: Staphylococcus aureus; assay: Bactericidal activity against methicillin-resistant Staphylococcus aureus ATCC 43300 assessed as reduction in microbial growth measured after 18 hrs by CLSI based broth microdilution method; type: functional
[34] = test system: Enterococcus faecium; assay: Bactericidal activity against Vancomycin/teicoplanin resistant Enterococcus faecium SI-759 assessed as reduction in microbial growth measured after 18 hrs by CLSI based broth microdilution method; type: functional
[35] = test system: Staphylococcus warneri; assay: Bactericidal activity against oxacillin-resistant Staphylococcus warneri SI-5/2011 assessed as reduction in microbial growth measured after 18 hrs by CLSI based broth microdilution method; type: functional
[36] = test system: Staphylococcus epidermidis; assay: Antibacterial activity against linezolid-resistant Staphylococcus epidermidis SI-1266 assessed as reduction in microbial growth measured after 18 hrs by CLSI based broth microdilution method; type: functional; method in brief: as §6
[37] = test system: Enterococcus faecium; assay: Bactericidal activity against Vancomycin resistant Enterococcus faecium SI-3856B assessed as reduction in microbial growth measured after 18 hrs by CLSI based broth microdilution method; type: functional
[38] = test system: Enterococcus faecium; assay: Antibacterial activity against Vancomycin/teicoplanin resistant Enterococcus faecium SI-759 assessed as reduction in microbial growth measured after 18 hrs by CLSI based broth microdilution method; type: functional; method in brief: as §6
[39] = test system: Enterococcus faecium; assay: Antibacterial activity against Vancomycin resistant Enterococcus faecium SI-1831 assessed as reduction in microbial growth measured after 18 hrs by CLSI based broth microdilution method; type: functional; method in brief: as §6
[40] = test system: Staphylococcus haemolyticus; assay: Antibacterial activity against oxacillin-resistant Staphylococcus haemolyticus SI-6/2011 assessed as reduction in microbial growth measured after 18 hrs by CLSI based broth microdilution method; type: functional; method in brief: as §6

Chain of Phosphatidylinositol 4-kinase beta (Q9UBF8 whole entry): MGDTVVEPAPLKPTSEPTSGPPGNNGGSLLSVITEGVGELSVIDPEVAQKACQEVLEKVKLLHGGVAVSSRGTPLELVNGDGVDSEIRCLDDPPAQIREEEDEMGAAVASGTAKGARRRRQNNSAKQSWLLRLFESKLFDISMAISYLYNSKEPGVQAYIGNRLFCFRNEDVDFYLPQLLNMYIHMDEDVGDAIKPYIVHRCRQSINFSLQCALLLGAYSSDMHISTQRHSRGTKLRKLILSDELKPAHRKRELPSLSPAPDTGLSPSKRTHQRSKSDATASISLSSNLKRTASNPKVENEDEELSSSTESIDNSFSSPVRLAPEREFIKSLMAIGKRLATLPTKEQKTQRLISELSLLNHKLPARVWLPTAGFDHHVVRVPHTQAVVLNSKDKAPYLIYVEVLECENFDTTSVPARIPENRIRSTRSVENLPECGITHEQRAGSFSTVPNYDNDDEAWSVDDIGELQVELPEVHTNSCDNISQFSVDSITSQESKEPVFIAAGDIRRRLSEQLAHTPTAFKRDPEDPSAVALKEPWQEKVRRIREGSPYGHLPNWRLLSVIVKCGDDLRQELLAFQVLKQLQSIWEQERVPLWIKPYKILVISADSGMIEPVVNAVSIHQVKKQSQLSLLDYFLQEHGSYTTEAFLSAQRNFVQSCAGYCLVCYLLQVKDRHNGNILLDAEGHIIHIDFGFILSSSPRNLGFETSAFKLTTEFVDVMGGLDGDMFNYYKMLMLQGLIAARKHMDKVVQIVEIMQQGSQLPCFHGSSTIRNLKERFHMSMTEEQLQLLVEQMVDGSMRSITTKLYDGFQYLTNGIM

Structure (SMILES)	MAC [1] [µg/mL]	pEC50 [2]	MAC [3] [µg/mL]	MAC [4] [µg/mL]	MIC [5] [µg/mL]	IC50 [6]	pIC50 [7]	CC50 [8] [µM]	pIC50 [9]	MIC [10] [µg/mL]	MIC [11] [µg/mL]	CC50 [12] [µM]	pEC50 [13]	pIC50 [14]	MAC [15] [µg/mL]	MIC [16] [µg/mL]	MAC [17] [µg/mL]	MAC [19] [µg/mL]	MAC [20] [µg/mL]	pEC50 [14]	also measured
O=C(Nc1nc(C(F)(F)F)c(-c2csc(Nc3cccc(C(F)(F)F)c3)n2)s1)c1ccccc1	16	5.36	2	0.06	> 32	Not Active	5.95	35.9	5.34	> 32	> 32	> 50	5.98	6.31	>64	> 32	8	64	1	–	Activity [18]: Active; Activity [21]: Active
CCOC(=O)/C=C/[C@H](C[C@@H]1CCNC1=O)NC(=O)[C@@H](CC(=O)[C@@H](NC(=O)c1cc(C)on1)C(C)C)Cc1ccc(F)cc1 [RUPINTRIVIR]	–	8.30	–	–	–	–	–	–	–	–	–	–	7.85	–	–	–	–	–	–	8.70	–
CC(C)(C)C(=O)Nc1nc(C(F)(F)F)c(-c2csc(Nc3cccc(C(=O)O)c3)n2)s1	–	–	–	–	–	–	–	–	–	–	–	–	–	–	–	–	–	–	–	–	MIC [22]: 32 µg/mL (≈ 68 µM)
CC(C)(C)C(=O)Nc1nc(C(F)(F)F)c(-c2csc(Nc3cccc(C(F)(F)F)n3)n2)s1	64	–	2	0.06	8	Not Active	5.17	46	5.16	8	8	31.8	–	5.04	>64	32	4	2	1	–	MIC [23]: > 64 µg/mL; MBC [24]: > 64 µg/mL; MBC [25]: 16 µg/mL; MBC [26]: 16 µg/mL; MBC [27]: 8 µg/mL; MIC [28]: > 64 µg/mL; MIC [29]: 16 µg/mL; MBC [30]: > 64 µg/mL; MBC [31]: > 64 µg/mL; MBC [32]: > 32 µg/mL; MBC [33]: > 64 µg/mL; MBC [34]: > 64 µg/mL; MBC [35]: > 64 µg/mL; MIC [36]: > 64 µg/mL; MBC [37]: > 64 µg/mL; MIC [38]: 64 µg/mL; MIC [39]: > 64 µg/mL; MIC [40]: > 64 µg/mL
CC(C)S(=O)(=O)n1c(N)nc2ccc(/C(=N/O)c3ccccc3)cc21 [ENVIROXIME]	–	7.57	–	–	–	–	–	–	–	–	–	–	7.57	–	–	–	–	–	–	7.31	–
CC(C)(C)C(=O)Nc1nc(C(F)(F)F)c(-c2csc(Nc3cccc(C(F)(F)F)c3)n2)s1	2	–	4	0.03	4	–	5.08	> 50	4.94	8	4	46	–	5.74	>64	8	4	4	0.5	–	MIC [23]: 4 µg/mL; MBC [24]: > 64 µg/mL; MBC [25]: > 32 µg/mL; MBC [26]: 8 µg/mL; MBC [27]: 4 µg/mL; pIC50 ([6]; read-out: IC50): < 4.30; MIC [28]: 4 µg/mL; MIC [29]: 4 µg/mL; MBC [31]: > 64 µg/mL; MBC [32]: 32 µg/mL; MBC [33]: 32 µg/mL; MBC [34]: 4 µg/mL; MBC [35]: 64 µg/mL; MIC [36]: 16 µg/mL; MBC [37]: > 64 µg/mL; MIC [38]: 2 µg/mL; MIC [39]: 2 µg/mL; MIC [40]: > 64 µg/mL
